The record followed here is PubChem BioAssay.

Activity calls are given as the source filed them.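 Rule for the calls, unless noted: active = viability loss from added drug above about 55%, and viability with drug at most 40%, in both replicates (limit read from the data, passing the limit was not always enough); inconclusive = both conditions met in only one replicate; inactive = neither replicate meets both conditions.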

Assay [1] in a line: Her2 expression decrease, cell viability multiplex – SKBR3 breast tumor cells, AlphaScreen, ATP viability, primary screen (AID 461;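 active = Her2 level under about 52% in both replicate screens, with viability over 70% of control, limit read from the data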;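 for Her2 level: lower value means less Her2 protein in the cells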;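 for viability: percent of carrier control wells set as 100% viability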). As to conditions: SKBR3 Her2 protein level, 18-24 h, measured here: SKBR3 viability, ATP luminescence, at 10 µM.
The target in assay [2] is Receptor tyrosine-protein kinase erbB-2 (Homo sapiens) (UniProt P04626). The assay is described as above. The settings on record: 18-24 h, at 10 µM, stronger effect = lower value.
Sequence of Receptor tyrosine-protein kinase erbB-2 (Homo sapiens) (P04626 whole entry, looked up): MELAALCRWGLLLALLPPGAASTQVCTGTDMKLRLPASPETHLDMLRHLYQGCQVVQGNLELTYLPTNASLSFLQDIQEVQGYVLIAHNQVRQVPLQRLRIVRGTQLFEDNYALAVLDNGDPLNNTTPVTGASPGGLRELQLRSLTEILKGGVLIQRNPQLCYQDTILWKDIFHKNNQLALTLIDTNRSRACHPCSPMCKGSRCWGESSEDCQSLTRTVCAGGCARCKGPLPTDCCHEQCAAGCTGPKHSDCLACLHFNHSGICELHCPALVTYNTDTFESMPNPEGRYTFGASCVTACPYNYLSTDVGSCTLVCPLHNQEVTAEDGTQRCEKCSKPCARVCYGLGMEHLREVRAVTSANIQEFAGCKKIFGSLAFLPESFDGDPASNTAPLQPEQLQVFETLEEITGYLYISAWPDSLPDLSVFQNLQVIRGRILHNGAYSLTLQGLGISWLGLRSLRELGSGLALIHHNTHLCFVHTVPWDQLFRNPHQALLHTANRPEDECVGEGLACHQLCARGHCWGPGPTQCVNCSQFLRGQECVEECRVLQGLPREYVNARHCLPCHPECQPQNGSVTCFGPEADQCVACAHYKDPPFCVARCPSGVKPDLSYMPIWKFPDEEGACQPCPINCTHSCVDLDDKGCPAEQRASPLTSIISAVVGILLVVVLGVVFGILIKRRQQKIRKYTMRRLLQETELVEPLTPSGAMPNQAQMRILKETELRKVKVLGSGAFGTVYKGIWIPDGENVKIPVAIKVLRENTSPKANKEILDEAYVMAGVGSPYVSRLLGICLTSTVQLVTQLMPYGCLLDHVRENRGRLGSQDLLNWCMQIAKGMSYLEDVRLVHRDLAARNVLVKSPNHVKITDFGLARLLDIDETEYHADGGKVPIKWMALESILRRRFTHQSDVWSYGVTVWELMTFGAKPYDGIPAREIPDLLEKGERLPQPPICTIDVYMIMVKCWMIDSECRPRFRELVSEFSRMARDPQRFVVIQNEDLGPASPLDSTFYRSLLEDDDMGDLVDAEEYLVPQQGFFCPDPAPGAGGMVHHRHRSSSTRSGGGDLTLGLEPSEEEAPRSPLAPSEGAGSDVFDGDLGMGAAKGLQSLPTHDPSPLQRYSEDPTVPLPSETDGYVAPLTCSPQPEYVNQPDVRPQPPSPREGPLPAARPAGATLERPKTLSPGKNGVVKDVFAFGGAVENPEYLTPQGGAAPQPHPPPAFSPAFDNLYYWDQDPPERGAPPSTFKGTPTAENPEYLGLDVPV
A short description of assay [3]: reduced viability of SK-BR-3 breast cancer cells – cell-based, 24 h, human, pilot screen (AID 572;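 active = viability at or below 10% of carrier control in both of two separate runs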;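 note: compound exposure lasted between 18 and 24 h rather than exactly 24 h; 100% = carrier-treated control wells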). As to conditions: SK-BR-3 viability, CellTiter-Glo luminescence, at 10 µM, stronger effect = lower value. (In general: In ATP-based viability assays light output follows the ATP content of the culture.)
Assay [4] can be described thus: HUVEC growth inhibition – cell-based, human, primary screen (AID 575;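 active = viability at or below 30% in both replicate assays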;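 note: 100% = median of untreated cell wells with 0.1% DMSO on each plate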). The settings on record: HUVEC proliferation, CellTiter-Glo luminescence, 72 h; at 10 µM; stronger effect = lower value. In short, it runs like this:
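Material: primary human umbilical vein endothelial cells / Schedule: 72 h exposure, 37 °C, 5% CO2, 30 min RT equilibration / Signal: ATP-based CellTiter-Glo luminescent read / Read-out basis: percent of median DMSO-control luminescence / Control set: 32 DMSO-only cell-control wells (high), 32 MePR drug-control wells (low) per plate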

Assay [5] is described as follows: H69AR cell proliferation blockers – human, duplicate replicates, primary screen (AID 580;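 active = viability at or under a set limit in both replicates, limit being median viability minus 3 SD, cut at about 48% in these data, passing the limit was not always enough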;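 note: 100% = mean luminescence of untreated wells and 0% = no signal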). As to conditions: H69AR lung tumor cells viability, ATP luminescence, 72 h; at 10 µM; stronger effect = lower value.
Assay [6] in a line: MRP1 drug-resistance reversers in H69AR cells – cell-based, doxorubicin co-treatment, pilot screen (AID 601). The settings on record: CellTiter-Glo, 72 h, at 10 µM; for differential viability (reversal): stronger effect = higher value.
The nature of assay [7]: yeast transport mutant growth inhibition pilot in 384-well plates, post-Golgi transport modulator project (AID 636; in the data active = inhibition above about 31%). The settings on record: absorbance 615 nm, about 18 h, stronger effect = higher value.
A short description of assay [8]: growth suppression of yeast trafficking mutant, preliminary HTS, modulators of trafficking downstream of Golgi apparatus project, 1536-format plate, OD 615 nm (AID 637; in the data active = inhibition above about 30%). As to conditions: yeast transport mutant growth, absorbance 615 nm, 18 h; stronger effect = higher value.
[9] abbreviates: H69AR cells + 2 uM doxorubicin, measured here: viability with 2 uM doxorubicin, stronger effect = lower value.
Setting [10] is: H69AR cells, compound alone cytotoxicity.

Usually viability stands for a read-out of living cells in per cent, often relative to untreated cells. For orientation: inhibition means the relative decrease from the control value, in per cent.

As for `O=C(OC1CCOC1=O)c1ccc(S(=O)(=O)N2CCCCCC2)cc1` (stereo not given), the viability in assay [1] was 95.5%; in assay [3], 95.5% (inactive); in assay [4], 95.3% (inactive); in assay [5], 106% (inactive); in assay [6] (setting [9]) it was 93.6%; in assay [6] (setting [10]), 106%. Further, the Her2 level in assay [2] is 113% (inactive). Besides, the differential viability (reversal) in assay [6] (H69AR cells + 2 uM doxorubicin) is 12.5% (inactive). Also, the inhibition in assay [7] is 0.26% (inactive); in assay [8], 1.83% (inactive).
Take `CCCN(CCC)CCNC(=O)C(NS(=O)(=O)c1ccc2c(c1)CCC(=O)N2)c1ccccc1` (stereo not given): the viability was 87.5% in assay [1]; 87.5% (inactive) in assay [3]; 108% (inactive) in assay [4]; 89.4% (inactive) in assay [5]; 89% in assay [6] (setting [9]); 89.4% in assay [6] (setting [10]). Moreover, the Her2 level in assay [2] is 86.5% (inactive). Besides, the differential viability (reversal) in assay [6] (H69AR cells + 2 uM doxorubicin) is 0.46% (inactive). Moreover, the values for the inhibition in assay [7] and in assay [8] were 1.05% (inactive) and -1.45% (inactive), respectively.
Take `O=C(CCSc1nc(-c2ccco2)cc(C(F)(F)F)n1)Nc1ccc2c(c1)OCO2`: the viability in assay [1] is 83%; in assay [3] it was 83% (inactive); in assay [4], 56.3% (inactive); in assay [5], 78.4% (inactive); in assay [6] (setting [9]), 88.5%; in assay [6] (setting [10]), 78.4%. For the same compound, the Her2 level in assay [2] is 94.5% (inactive). Also, the differential viability (reversal) in assay [6] (H69AR cells + 2 uM doxorubicin) is -10.1% (inactive). The inhibition in assay [7] was -7.47% (inactive); in assay [8], 3.81% (inactive).
In the case of `O=C(NCC(F)(F)F)N1CCOCC1`, the viability in assay [1] was 96%; in assay [3], 96% (inactive); in assay [4] it was 89.5% (inactive); in assay [5] it was 100% (inactive); in assay [6] (setting [9]) it was 91.8%; in assay [6] (setting [10]) it was 100%. For the same compound, the Her2 level in assay [2] was 85.5% (inactive). For the same compound, the differential viability (reversal) in assay [6] (H69AR cells + 2 uM doxorubicin) is 8.42% (inactive). The inhibition in assay [7] is -6.71% (inactive); in assay [8], -6.19% (inactive).
Take `CCC(=O)N1Cc2ccccc2-c2ccccc2C1=O`: the viability in assay [1] was 102%; in assay [3], 102% (inactive); in assay [4] it was 80.1% (inactive); in assay [5], 90% (inactive); in assay [6] (setting [9]), 85.2%; in assay [6] (setting [10]) it was 90%. The Her2 level in assay [2] was 91% (inactive). Moreover, the differential viability (reversal) in assay [6] (H69AR cells + 2 uM doxorubicin) was 4.75% (inactive). Further, the inhibition in assay [7] is -5.06% (inactive); in assay [8] it was 4.76% (inactive).
Consider `O=C(Oc1cccc2cccnc12)c1cccc(-n2cnnn2)c1`, for which the viability in assay [1] is 104%; in assay [3], 104% (inactive); in assay [4], 60.3% (inactive); in assay [5], 91.9% (inactive); in assay [6] (setting [9]), 76.8%; in assay [6] (setting [10]) it was 91.9%. Further, the Her2 level in assay [2] is 82% (inactive). Besides, in assay [6] (H69AR cells + 2 uM doxorubicin), the differential viability (reversal) was 15.1% (inactive). The inhibition in assay [7] was -2.53% (inactive); in assay [8], 5.97% (inactive).
For `COc1ccccc1NC(=O)c1cc2n(n1)C(C(F)(F)F)CC(c1ccc3c(c1)OCO3)N2` (stereo not given), the viability in assay [1] is 85%; in assay [3], 85% (inactive); in assay [4], 47.7% (inactive); in assay [5], 73.3% (inactive); in assay [6] (setting [9]), 87.1%; in assay [6] (setting [10]), 73.3%. In addition, in assay [2], the Her2 level was 95% (inactive). Further, the differential viability (reversal) in assay [6] (H69AR cells + 2 uM doxorubicin) is -13.8% (inactive). Further, the inhibition is -4.03% (inactive) in assay [7] and -3.33% (inactive) in assay [8].
For the compound `Cc1nc2ccc(S(=O)(=O)NCC(=O)O)cc2s1`, the viability was 102% in assay [1]; 102% (inactive) in assay [3]; 110% (inactive) in assay [4]; 107% (inactive) in assay [5]; 101% in assay [6] (setting [9]); 107% in assay [6] (setting [10]). For the same compound, in assay [2], the Her2 level is 100% (inactive). Besides, the differential viability (reversal) in assay [6] (H69AR cells + 2 uM doxorubicin) was 5.9% (inactive). For the same compound, the inhibition in assay [7] was -1.84% (inactive); in assay [8] it was -6.19% (inactive).
In the case of `CCOCCCNCC(=O)N1CCN(S(=O)(=O)c2ccc(C)cc2)CC1`, the viability was 90% in assay [1]; 90% (inactive) in assay [3]; 96.2% (inactive) in assay [4]; 101% (inactive) in assay [5]; 89.4% in assay [6] (setting [9]); 101% in assay [6] (setting [10]). Also, in assay [2], the Her2 level was 99.5% (inactive). Also, in assay [6] (H69AR cells + 2 uM doxorubicin), the differential viability (reversal) is 12% (inactive). The values for the inhibition in assay [7] and in assay [8] were -6.18% (inactive) and -1.45% (inactive), respectively.
Consider `CC1=C(C(=O)OCc2ccccc2)C(c2ccc(C)o2)C2=C(CCCC2=O)N1` (stereo not given), for which the viability in assay [1] is 72%; in assay [3], 72% (inactive); in assay [4], 113% (inactive); in assay [5], 103% (inactive); in assay [6] (setting [9]), 89.1%; in assay [6] (setting [10]) it was 103%. Besides, the Her2 level in assay [2] was 88% (inactive). In addition, the differential viability (reversal) in assay [6] (H69AR cells + 2 uM doxorubicin) is 13.5% (inactive). In addition, the inhibition was -6.89% (inactive) in assay [7] and 6.07% (inactive) in assay [8].
In the case of `Nc1c(Sc2ccccc2)c(=O)[nH]c(=O)n1Cc1ccccc1`, the viability in assay [1] was 90.5%; in assay [3], 90.5% (inactive); in assay [4] it was 109% (inactive); in assay [5] it was 102% (inactive); in assay [6] (setting [9]) it was 93.2%; in assay [6] (setting [10]), 102%. The Her2 level in assay [2] was 104% (inactive). Moreover, the differential viability (reversal) in assay [6] (H69AR cells + 2 uM doxorubicin) was 8.38% (inactive). Further, the inhibition in assay [7] is -5.14% (inactive); in assay [8], -6% (inactive).
As for `CC(=O)Nc1ccc(Cl)c(C(N)=O)c1`, the viability in assay [1] was 110%; in assay [3], 110% (inactive); in assay [4] it was 97.1% (inactive); in assay [5], 95.3% (inactive); in assay [6] (setting [9]), 86.8%; in assay [6] (setting [10]) it was 95.3%. Besides, in assay [2], the Her2 level is 108% (inactive). In addition, the differential viability (reversal) in assay [6] (H69AR cells + 2 uM doxorubicin) is 8.55% (inactive). For the same compound, the inhibition in assay [7] was -3.68% (inactive); in assay [8], 6.07% (inactive).
Regarding `Cc1nn(-c2ccc(Cl)cc2)c2sc(C(=O)N3CCN(c4ccccn4)CC3)cc12`, the viability in assay [1] was 103%; in assay [3], 103% (inactive); in assay [4], 51.6% (inactive); in assay [5], 67.2% (inactive); in assay [6] (setting [9]), 57.6%; in assay [6] (setting [10]) it was 67.2%. Besides, the Her2 level in assay [2] was 80% (inactive). In addition, the differential viability (reversal) in assay [6] (H69AR cells + 2 uM doxorubicin) was 9.58% (inactive). The inhibition was -5.84% (inactive) in assay [7] and -2.54% (inactive) in assay [8].
As for `Cc1cccc(N(CC(N)=O)S(C)(=O)=O)c1C`, the viability in assay [1] is 102%; in assay [3] it was 102% (inactive); in assay [4], 107% (inactive); in assay [5], 92% (inactive); in assay [6] (setting [9]) it was 87.2%; in assay [6] (setting [10]), 92%. Further, the Her2 level in assay [2] was 100% (inactive). Also, the differential viability (reversal) in assay [6] (H69AR cells + 2 uM doxorubicin) was 4.79% (inactive). The inhibition in assay [7] was -2.76% (inactive); in assay [8], 0.82% (inactive).
Turning to `O=C1CC(N2CCN(C3CCc4ccccc4C3)CC2)C(=O)N1c1ccccc1` (stereo not given), the viability was 89.5% in assay [1]; 89.5% (inactive) in assay [3]; 102% (inactive) in assay [4]; 91.6% (inactive) in assay [5]; 90% in assay [6] (setting [9]); 91.6% in assay [6] (setting [10]). The Her2 level in assay [2] was 97.5% (inactive). Also, in assay [6] (H69AR cells + 2 uM doxorubicin), the differential viability (reversal) is 1.58% (inactive). Further, the inhibition in assay [7] was -1.95% (inactive); in assay [8], 3.93% (inactive).
As for `CCOC(=O)c1cccc(NC(=O)Cn2cnc3c2c(=O)n(C)c(=O)n3C)c1`, the viability was 104% in assay [1]; 104% (inactive) in assay [3]; 102% (inactive) in assay [4]; 91.2% (inactive) in assay [5]; 97.5% in assay [6] (setting [9]); 91.2% in assay [6] (setting [10]). In addition, in assay [2], the Her2 level was 91.5% (inactive). Moreover, the differential viability (reversal) in assay [6] (H69AR cells + 2 uM doxorubicin) was -6.33% (inactive). Also, the figures for the inhibition in assay [7] and in assay [8] were -2.97% (inactive) and -9.33% (inactive), respectively.
